Laboratory results taken from ChEMBL document CHEMBL1126988, “Quinolone antibacterials containing the new 7-[3-(1-aminoethyl)-1- pyrrolidinyl] side chain: the effects of the 1-aminoethyl moiety and its stereochemical configurations on potency and in vivo efficacy” (J Med Chem, 1993).
Values after ≈ are worked out from the molar mass of the structure shown.

Legend:
Assay type in all cases: functional
Staphylococcus aureus [1] = assay: Minimum inhibitory concentration was evaluated in vitro against Staphylococcus aureus H 228
Outline: (§1)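 Standard microtitration broth assay against a panel of 10 Gram-positive and Gram-negative organisms. MIC read in µg/mL and averaged over multiple experiments.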

Streptococcus pneumoniae = assay: Minimum inhibitory concentration was evaluated in vitro against Streptococcus pneumoniae SV-1; outline: as §1
Enterobacter cloacae = assay: Minimum inhibitory concentration in vitro against Enterobacter cloacae MA 2646
Escherichia coli = assay: Antibacterial activity in vitro against Escherichia coli Vogel; outline: as §1
Staphylococcus aureus [2] = assay: Minimum inhibitory concentration was evaluated in vitro against Staphylococcus aureus UC 76; outline: as §1
Providencia rettgeri = assay: Minimum inhibitory concentration was evaluated in vitro against Providencia rettgeri M1771; outline: as §1
Streptococcus pyogenes [3] = assay: Antibacterial activity measured as mouse protection against Streptococcus pyogenes C 203 after subcutaneous administration; conditions: for ED50: Streptococcus pyogenes, C 203, sc, read-out: PD50
Streptococcus pyogenes [4] = assay: Compounds were evaluated in vivo for antibacterial activity for mouse protection against Streptococcus pyogenes C 203 after oral administration; conditions: for ED50: Streptococcus pyogenes, C 203, po, read-out: PD50
Enterococcus faecalis = assay: Minimum inhibitory concentration was evaluated in vitro against Enterococcus faecalis MGH-2; outline: as §1
Pseudomonas aeruginosa = assay: Minimum inhibitory concentration was evaluated in vitro against Pseudomonas aeruginosa UI-18; outline: as §1
Streptococcus pyogenes [5] = assay: Minimum inhibitory concentration was evaluated in vitro against Streptococcus pyogenes C 203; outline: as §1
Klebsiella pneumoniae = assay: Minimum inhibitory concentration was evaluated in vitro against Klebsiella pneumoniae MGH2; outline: as §1
[6] = Staphylococcus aureus, read-out: MIC
[7] = Streptococcus pneumoniae, read-out: MIC
[8] = Enterobacter cloacae, read-out: MIC
[9] = Escherichia coli, read-out: MIC
[10] = Providencia rettgeri, read-out: MIC
[11] = Enterococcus faecalis, read-out: MIC
[12] = Pseudomonas aeruginosa, read-out: MIC
[13] = Streptococcus pyogenes, read-out: MIC
[14] = Klebsiella pneumoniae, read-out: MIC

Row | Compound | MIC (Staphylococcus aureus [1]; [6]) [µg/mL] | MIC (Streptococcus pneumoniae; [7]) [µg/mL] | MIC (Enterobacter cloacae; [8]) [µg/mL] | MIC (Escherichia coli; [9]) [µg/mL] | MIC (Staphylococcus aureus [2]; [6]) [µg/mL] | MIC (Providencia rettgeri; [10]) [µg/mL] | ED50 (Streptococcus pyogenes [3]) [mg/kg] | ED50 (Streptococcus pyogenes [4]) [mg/kg] | MIC (Enterococcus faecalis; [11]) [µg/mL] | MIC (Pseudomonas aeruginosa; [12]) [µg/mL] | MIC (Streptococcus pyogenes [5]; [13]) [µg/mL] | MIC (Klebsiella pneumoniae; [14]) [µg/mL] | other results
1 | NCC1CCN(c2nc3c(cc2F)c(=O)c(C(=O)O)cn3-c2ccc(F)cc2F)C1 (stereo unspecified) | 0.05 (≈ 0.12 µM) | 0.025 (≈ 0.0598 µM) | 0.05 (≈ 0.12 µM) | 0.05 (≈ 0.12 µM) | 0.013 (≈ 0.0311 µM) | 0.2 (≈ 0.478 µM) | 1 | 10 | 0.025 (≈ 0.0598 µM) | 0.4 (≈ 0.956 µM) | 0.025 (≈ 0.0598 µM) | 0.1 (≈ 0.239 µM) | 
2 | C[C@@H](N)[C@@H]1CCN(c2nc3c(cc2F)c(=O)c(C(=O)O)cn3-c2ccc(F)cc2F)C1 | 0.1 (≈ 0.231 µM) | 0.1 (≈ 0.231 µM) | 0.1 (≈ 0.231 µM) | 0.1 (≈ 0.231 µM) | 0.025 (≈ 0.0578 µM) | 0.4 (≈ 0.925 µM) |  |  | 0.1 (≈ 0.231 µM) | 1.6 (≈ 3.7 µM) | 0.05 (≈ 0.116 µM) | 0.2 (≈ 0.463 µM) | 
3 | CCNCC1CCN(c2c(F)cc3c(=O)c(C(=O)O)cn(C4CC4)c3c2OC)C1 (stereo unspecified) | 0.025 (≈ 0.062 µM) | 0.013 (≈ 0.0322 µM) | 0.1 (≈ 0.248 µM) | 0.1 (≈ 0.248 µM) | 0.006 (≈ 0.0149 µM) | 0.4 (≈ 0.991 µM) | 0.4 | 4 | 0.05 (≈ 0.124 µM) | 1.6 (≈ 3.97 µM) | 0.013 (≈ 0.0322 µM) | 0.2 (≈ 0.496 µM) | 
4 | CC(N)C1CCN(c2cc3c(c(N)c2F)c(=O)c(C(=O)O)cn3C2CC2)C1 (mixture of isomers) | 0.05 | 0.003 | 0.025 | 0.025 | 0.003 | 0.1 | 4 | 18 | 0.013 | 0.4 | 0.003 | 0.05 | 
5 | CCN[C@H](C)[C@@H]1CCN(c2c(F)cc3c(=O)c(C(=O)O)cn(C4CC4)c3c2OC)C1 | 0.013 (≈ 0.0311 µM) | 0.003 (≈ 0.00719 µM) | 0.2 (≈ 0.479 µM) | 0.2 (≈ 0.479 µM) | 0.003 (≈ 0.00719 µM) | 0.8 (≈ 1.92 µM) |  | 3 | 0.013 (≈ 0.0311 µM) | 3.1 (≈ 7.43 µM) | 0.003 (≈ 0.00719 µM) | 0.4 (≈ 0.958 µM) | 
6 | CCNC(C)C1CCN(c2cc3c(c(N)c2F)c(=O)c(C(=O)O)cn3C2CC2)C1 (racemic) | 0.05 (≈ 0.124 µM) | 0.013 (≈ 0.0323 µM) | 0.1 (≈ 0.248 µM) | 0.1 (≈ 0.248 µM) | 0.025 (≈ 0.0621 µM) | 0.8 (≈ 1.99 µM) | 1 |  | 0.05 (≈ 0.124 µM) | 1.6 (≈ 3.98 µM) | 0.013 (≈ 0.0323 µM) | 0.2 (≈ 0.497 µM) | PD50 (Streptococcus pyogenes [4]): 5 mg/kg
7 | CN[C@H](C)[C@H]1CCN(c2c(F)c(N)c3c(=O)c(C(=O)O)cn(C4CC4)c3c2F)C1 |  |  |  |  |  |  |  |  |  |  |  |  | MIC (Staphylococcus aureus [1]): 0.1 µg/mL (≈ 0.246 µM); MIC (Streptococcus pneumoniae): 0.2 µg/mL (≈ 0.492 µM); MIC (Enterobacter cloacae): 0.2 µg/mL (≈ 0.492 µM); MIC (Escherichia coli): 0.2 µg/mL (≈ 0.492 µM); MIC (Staphylococcus aureus [2]): 0.05 µg/mL (≈ 0.123 µM); MIC (Providencia rettgeri): 0.8 µg/mL (≈ 1.97 µM); PD50 (Streptococcus pyogenes [3]): 13 mg/kg; PD50 (Streptococcus pyogenes [4]): 13 mg/kg; MIC (Enterococcus faecalis): 0.2 µg/mL (≈ 0.492 µM); MIC (Pseudomonas aeruginosa): 3.1 µg/mL (≈ 7.63 µM); MIC (Streptococcus pyogenes [5]): 0.2 µg/mL (≈ 0.492 µM); MIC (Klebsiella pneumoniae): 0.8 µg/mL (≈ 1.97 µM)
8 | CCN[C@@H](C)[C@H]1CCN(c2cc3c(cc2F)c(=O)c(C(=O)O)cn3C2CC2)C1 | 0.8 (≈ 2.06 µM) | 0.4 (≈ 1.03 µM) | 0.4 (≈ 1.03 µM) | 0.4 (≈ 1.03 µM) | 0.4 (≈ 1.03 µM) | 1.6 (≈ 4.13 µM) |  |  | 0.8 (≈ 2.06 µM) | 12.5 (≈ 32.3 µM) | 0.4 (≈ 1.03 µM) | 0.8 (≈ 2.06 µM) | 
9 | CCN[C@H](C)[C@@H]1CCN(c2cc3c(cc2F)c(=O)c(C(=O)O)cn3C2CC2)C1 | 0.1 (≈ 0.258 µM) | 0.05 (≈ 0.129 µM) | 0.2 (≈ 0.516 µM) | 0.2 (≈ 0.516 µM) | 0.025 (≈ 0.0645 µM) | 0.8 (≈ 2.06 µM) |  |  | 0.1 (≈ 0.258 µM) | 6.3 (≈ 16.3 µM) | 0.05 (≈ 0.129 µM) | 0.4 (≈ 1.03 µM) | 
